According to ChEMBL document CHEMBL2040803, “Synthesis and anticonvulsant activity of ethyl 1-(2-arylhydrazinecarboxamido)-2,2-dimethylcyclopropanecarboxylate derivatives” (Eur J Med Chem, 2012):
Active and inactive are the calls of the source.

Tests used:
[1] = tested on: Mus musculus; assay: Anticonvulsant activity in Kunming mouse assessed as protection against maximal electroshock-induced seizures at 300 mg/kg, ip measured after 0.5 hr; assay type: functional, organism-based; design: dose 300 mg/kg
Outline: (§1)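 Male Kunming mice (20 ± 2.0 g) were dosed ip at 30, 100 and 300 mg/kg as a suspension in 0.5% methylcellulose, one to four mice per dose. A 60-Hz, 50-mA current was applied through corneal electrodes for 0.25 s at 0.5 h and 4.0 h after dosing. Absence of hindlimb tonic extension counted as protection. The value is the minimal dose protecting half or more of the mice.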

[2] = tested on: Mus musculus; assay: Anticonvulsant activity in Kunming mouse assessed as protection against maximal electroshock-induced seizures at 300 mg/kg, ip measured after 4 hrs; assay type: functional, organism-based; design: dose 300 mg/kg; outline: as §1
[3] = tested on: Mus musculus; assay: Anticonvulsant activity in Kunming mouse assessed as protection against subcutaneous pentylenetetrazol-induced clonic seizures at 100 mg/kg, ip measured after 0.5 hrs; assay type: functional, organism-based; design: dose 100 mg/kg
Outline: (§2)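 Male Kunming mice (20 ± 2.0 g) received ip doses of 30, 100 or 300 mg/kg as a suspension in 0.5% methylcellulose, one to four mice per dose. Pentylenetetrazole in 0.9% saline was injected subcutaneously. Protection meant failure to show even a threshold seizure (a single clonic spasm lasting at least 5 s), read at 0.5 h and 4.0 h. Activity was scored as the minimal dose protecting half or more of the mice.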

[4] = tested on: Mus musculus; assay: Anticonvulsant activity in Kunming mouse assessed as protection against subcutaneous pentylenetetrazol-induced clonic seizures at 300 mg/kg, ip measured after 4 hrs; assay type: functional, organism-based; design: dose 300 mg/kg; outline: as §2
[5] = tested on: Mus musculus; assay: Neurotoxicity in Kunming mouse at 300 mg/kg, ip after 0.5 hr by rotorod test; assay type: toxicity, organism-based; design: dose 300 mg/kg, route intraperitoneal; settings: in vivo
Outline: (§3)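 Trained male Kunming mice were given ip doses of 30, 100 or 300 mg/kg, one to four per dose. They were placed on a 1 in. knurled rod rotating at 6 rpm, and examined at 0.5 h and 4.0 h. Neurotoxicity was inability to keep balance for at least 1 min in each of four trials. The value is the minimal dose giving toxicity in half or more of the mice.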

[6] = tested on: Mus musculus; assay: Neurotoxicity in Kunming mouse at 300 mg/kg, ip after 4 hrs by rotorod test; assay type: toxicity, organism-based; design: dose 300 mg/kg, route intraperitoneal; settings: in vivo; outline: as §3
[7] = tested on: Mus musculus; assay: Anticonvulsant activity in Kunming mouse assessed as protection against maximal electroshock-induced seizures at 100 mg/kg, ip measured after 0.5 hr; assay type: functional, organism-based; design: dose 100 mg/kg; outline: as §1
[8] = tested on: Mus musculus; assay: Anticonvulsant activity in Kunming mouse assessed as protection against maximal electroshock-induced seizures at 100 mg/kg, ip measured after 4 hrs; assay type: functional, organism-based; design: dose 100 mg/kg; outline: as §1
[9] = tested on: Mus musculus; assay: Anticonvulsant activity in Kunming mouse assessed as protection against subcutaneous pentylenetetrazol-induced clonic seizures at 300 mg/kg, ip measured after 0.5 hrs; assay type: functional, organism-based; design: dose 300 mg/kg; outline: as §2
[10] = tested on: Mus musculus; assay: Anticonvulsant activity in ip dosed Kunming mouse assessed as protection against subcutaneous pentylenetetrazol-induced clonic seizures; assay type: functional
[11] = tested on: Mus musculus; assay: Neurotoxicity in Kunming mouse at 100 mg/kg, ip after 0.5 hr by rotorod test; assay type: toxicity, organism-based; design: dose 100 mg/kg, route intraperitoneal; settings: in vivo; outline: as §3
[12] = tested on: Mus musculus; assay: Anticonvulsant activity in Kunming mouse assessed as protection against maximal electroshock-induced seizures at 30 mg/kg, ip measured after 0.5 hr; assay type: functional, organism-based; design: dose 30 mg/kg; outline: as §1
[13] = tested on: Mus musculus; assay: Anticonvulsant activity in Kunming mouse assessed as protection against maximal electroshock-induced seizures at 30 mg/kg, ip measured after 4 hrs; assay type: functional, organism-based; design: dose 30 mg/kg; outline: as §1
[14] = tested on: Mus musculus; assay: Anticonvulsant activity in Kunming mouse assessed as protection against subcutaneous pentylenetetrazol-induced clonic seizures at 100 mg/kg, ip measured after 4 hrs; assay type: functional, organism-based; design: dose 100 mg/kg; outline: as §2
[15] = tested on: Mus musculus; assay: Anticonvulsant activity in ip dosed Kunming mouse assessed as protection against maximal electroshock-induced seizures; assay type: functional
[16] = Neurotoxicity in ip dosed Kunming mouse measured 30 mins post compound administration by rotorod test; assay type: toxicity, organism-based; settings: in vivo
[17] = species: Mus musculus; assay: Protective index, ratio of TD50 for neurotoxicity in Kunming mouse to ED50 for protection against MES-induced seizures in Kunming mouse; assay type: functional
[18] = tested on: Mus musculus; assay: Protective index, ratio of TD50 for neurotoxicity in Kunming mouse to ED50 for protection against subcutaneous pentylenetetrazol-induced clonic seizures in Kunming mouse; assay type: functional
[19] = tested on: Mus musculus; assay: Neurotoxicity in Kunming mouse at 100 mg/kg, ip after 4 hrs by rotorod test; assay type: toxicity, organism-based; design: dose 100 mg/kg, route intraperitoneal; settings: in vivo; outline: as §3

CCOC(=O)C1(NC(=O)NNC(=O)c2ccc(OC)cc2)CC1(C)C (stereo unspecified)
Activity [1]: Active
Activity [2]: Active
Activity [3]: Active
Activity [4]: inactive
Activity [5]: Non-toxic
Activity [6]: Non-toxic

CCOC(=O)C1(NC(=O)NNC(=O)c2ccccc2C)CC1(C)C (stereo unspecified)
Activity [7]: Active
Activity [8]: Active
Activity [3]: Active
Activity [4]: inactive
Activity [5]: Non-toxic
Activity [6]: Non-toxic

CCOC(=O)C1(NC(=O)NNC(=O)c2ccc(N(C)C)cc2)CC1(C)C (stereo unspecified)
Activity [1]: Active
Activity [2]: Active
Activity [9]: inactive
Activity [4]: inactive
Activity [5]: Non-toxic
Activity [6]: Toxic

CCOC(=O)C1(NC(=O)NNC(=O)c2ccc(OC)c(OC)c2)CC1(C)C (stereo unspecified)
Activity [1]: Active
Activity [2]: Active
Activity [9]: inactive
Activity [4]: inactive
Activity [5]: Non-toxic
Activity [6]: Toxic

CCCC(CCC)C(=O)O [VALPROIC ACID]
ED50 [10]: 149 mg/kg

CCOC(=O)C1(NC(=O)NNC(=O)c2cccs2)CC1(C)C (stereo unspecified)
Activity [1]: inactive
Activity [8]: Active
Activity [9]: Active
Activity [4]: Active
Activity [11]: Toxic
Activity [6]: Toxic

CCOC(=O)C1(NC(=O)NNC(=O)c2ccc(C(F)(F)F)cc2)CC1(C)C (stereo unspecified)
Activity [12]: Active
Activity [13]: Active
Activity [9]: Active
Activity [14]: Active
Activity [5]: Non-toxic
ED50 [15]: 9.8 mg/kg
ED50 [10]: 58.4 mg/kg
TD50 at 0.5 h [16]: 332 mg/kg
Ratio TD50/ED50 [17]: 33.9
Ratio TD50/ED50 [18]: 5.9
Activity [6]: Non-toxic

NC(=O)N1c2ccccc2C=Cc2ccccc21 [CARBAMAZEPINE]
ED50 [15]: 8.8 mg/kg
ED50 [10]: > 100 mg/kg

CCOC(=O)C1(NC(=O)NNC(=O)c2cccnc2)CC1(C)C (stereo unspecified)
Activity [1]: inactive
Activity [2]: inactive
Activity [9]: inactive
Activity [4]: Active
Activity [11]: Toxic
Activity [6]: Toxic

CCOC(=O)C1(NC(=O)NNC(=O)c2ccc(C(C)(C)C)cc2)CC1(C)C (stereo unspecified)
Activity [7]: Active
Activity [2]: inactive
Activity [9]: Active
Activity [4]: inactive
Activity [5]: Non-toxic
Activity [6]: Toxic

CCOC(=O)C1(NC(=O)NNC(=O)c2ccco2)CC1(C)C (stereo unspecified)
Activity [1]: inactive
Activity [2]: Active
Activity [9]: inactive
Activity [4]: inactive
Activity [11]: Toxic
Activity [6]: Toxic

CCOC(=O)C1(NC(=O)NN2C(=O)c3ccccc3C2=O)CC1(C)C (stereo unspecified)
Activity [12]: Active
Activity [8]: Active
Activity [3]: Active
Activity [4]: Active
Activity [5]: Non-toxic
ED50 [15]: 23.6 mg/kg
ED50 [10]: 213 mg/kg
TD50 at 0.5 h [16]: 352 mg/kg
Ratio TD50/ED50 [17]: 14.9
Ratio TD50/ED50 [18]: 1.7
Activity [6]: Non-toxic

CCOC(=O)C1(NC(=O)NNC(=O)c2ccc([N+](=O)[O-])cc2)CC1(C)C (stereo unspecified)
Activity [7]: Active
Activity [2]: inactive
Activity [9]: inactive
Activity [4]: inactive
Activity [5]: Non-toxic
Activity [6]: Toxic

CCOC(=O)C1(NC(=O)NNC(=O)c2ccc(CC)cc2)CC1(C)C (stereo unspecified)
Activity [1]: Active
Activity [2]: Active
Activity [9]: Active
Activity [4]: inactive
Activity [5]: Non-toxic
Activity [6]: Non-toxic

CCOC(=O)C1(NC(=O)NNC(=O)c2cccc(C)c2)CC1(C)C (stereo unspecified)
Activity [7]: Active
Activity [2]: inactive
Activity [9]: inactive
Activity [4]: inactive
Activity [5]: Non-toxic
Activity [6]: Non-toxic

CCOC(=O)C1(NC(=O)NNC(=O)c2ccccc2F)CC1(C)C (stereo unspecified)
Activity [1]: Active
Activity [2]: inactive
Activity [9]: inactive
Activity [4]: inactive
Activity [5]: Non-toxic
Activity [6]: Toxic

CCOC(=O)C1(NC(=O)NNC(=O)c2ccc(C)cc2)CC1(C)C (stereo unspecified)
Activity [7]: Active
Activity [2]: inactive
Activity [9]: inactive
Activity [4]: Active
Activity [5]: Non-toxic
Activity [6]: Toxic

O=C1NC(=O)C(c2ccccc2)(c2ccccc2)N1 [PHENYTOIN]
Activity [12]: Active
Activity [13]: Active
Activity [9]: inactive
Activity [4]: inactive
Activity [11]: Toxic
ED50 [10]: > 300 mg/kg
Activity [19]: Toxic

CCOC(=O)C1(NC(=O)NNC(=O)c2ccccc2)CC1(C)C (stereo unspecified)
Activity [1]: Active
Activity [2]: inactive
Activity [9]: Active
Activity [4]: inactive
Activity [5]: Toxic
Activity [6]: Non-toxic

CCOC(=O)C1(NC(=O)NNC(=O)c2ccc(Br)cc2)CC1(C)C (stereo unspecified)
Activity [7]: Active
Activity [2]: inactive
Activity [9]: inactive
Activity [4]: inactive
Activity [5]: Non-toxic
Activity [6]: Toxic

CCOC(=O)C1(NC(=O)NNC(=O)c2ccccc2Br)CC1(C)C (stereo unspecified)
Activity [1]: Active
Activity [13]: Active
Activity [9]: Active
Activity [4]: Active
Activity [5]: Non-toxic
Activity [6]: Non-toxic

CCOC(=O)C1(NC(=O)NNC(=O)c2ccc(F)cc2)CC1(C)C (stereo unspecified)
Activity [7]: Active
Activity [2]: Active
Activity [9]: Active
Activity [4]: inactive
Activity [5]: Non-toxic
Activity [6]: Non-toxic

CCOC(=O)C1(NC(=O)NNC(=O)c2cc(OC)c(OC)c(OC)c2)CC1(C)C (stereo unspecified)
Activity [1]: Active
Activity [2]: Active
Activity [9]: inactive
Activity [4]: inactive
Activity [5]: Toxic
Activity [6]: Non-toxic

CCOC(=O)C1(NC(=O)NNC(=O)c2ccc(Cl)cc2)CC1(C)C (stereo unspecified)
Activity [12]: Active
Activity [2]: Active
Activity [9]: inactive
Activity [4]: Active
Activity [5]: Non-toxic
ED50 [15]: 20.1 mg/kg
ED50 [10]: 335 mg/kg
TD50 at 0.5 h [16]: 382 mg/kg
Ratio TD50/ED50 [17]: 19
Ratio TD50/ED50 [18]: 1.1
Activity [6]: Toxic

CCC1(c2ccccc2)C(=O)NC(=O)NC1=O [PHENOBARBITAL]
ED50 [15]: 21.8 mg/kg
ED50 [10]: 13.2 mg/kg

CCOC(=O)C1(NC(=O)NNC(=O)c2ccncc2)CC1(C)C (stereo unspecified)
Activity [1]: inactive
Activity [2]: Active
Activity [9]: inactive
Activity [4]: inactive
Activity [11]: Toxic
Activity [6]: Toxic

CCC1(C)CC(=O)NC1=O (stereo unspecified) [ETHOSUXIMIDE]
Activity [1]: inactive
Activity [2]: inactive
Activity [3]: Active
Activity [4]: Active
Activity [5]: Non-toxic
Activity [6]: Non-toxic

CCOC(=O)C1(NC(=O)NNC(=O)c2ccccc2Cl)CC1(C)C (stereo unspecified)
Activity [7]: Active
Activity [2]: Active
Activity [9]: Active
Activity [4]: inactive
Activity [5]: Non-toxic
Activity [6]: Toxic
